Tested on: MS2 coat protein
Assay: apparent Kd, MS2 coat protein; higher = weaker binding; RNA-MaP array; FMN 200 µM where present
In short: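 The apparent Kd is the median of filtered binding-curve fits, one per cluster, to green signal normalised to red-channel RNA signal and control-cluster median Fmax. The clusters were on Illumina sequencing chips, and stalled E. coli RNA polymerase had transcribed the designs on them. Titration used SNAP-549-labelled MS2 coat protein from 0.7 or 1.5 nM, doubling to 3 µM, without and then with constant ligand, in 100 mM Tris-HCl pH 7.5, 80 mM KCl, 4 mM MgCl2, BSA, DTT, yeast tRNA and Tween-20.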

[1] = designed as: OFF switch for flavin mononucleotide, no ligand
[2] = ligand present: flavin mononucleotide, designed as: OFF switch for flavin mononucleotide
[3] = designed as: ON switch for flavin mononucleotide, no ligand
[4] = ligand present: flavin mononucleotide, designed as: ON switch for flavin mononucleotide

| Sequence | apparent Kd [1] | apparent Kd [2] | apparent Kd [3] | apparent Kd [4] |
| --- | --- | --- | --- | --- |
| GGCAAAUGAGCAGGAUAUACAGUACAUGCCUAAUGGAUUCACGCACAUGAGGAUCACCCAUGUACGUAGAAGGGCUCCGAGGAG | 12.2 nM | 14.4 nM | – | – |
| GCCUCAUAGUAGAAGGGACUUUUACAGUAAUGUUUUUAGUGUAAAUAACAUGAGGAUCACCCAUGUCAGGAUAUACUAAGAGGC | 5.82 nM | 6.35 nM | – | – |
| GCACGAUCCUCAGGAUAUCACUGAAACAUGAGGAUCACCCAUGUGCGCAGAUGAGAAGGGAGGACUCCGUCUGACUAAAAGUUA | – | – | 113 nM | 9.95 nM |
| CUCCGUGGCGAGAAGGGCGGGAUUUUAGGUUCUGUAGGAUAUCGAAACAUGAGGAUCACCCAUGUAUUGAUCGGGUGCAGUGUG | 22 nM | 23.2 nM | – | – |
| CGCACUUAGCGAGGAUAUGUAAAACAUGAGGAUCACCCAUGUGAUUUAGUAUCAAUUUUAAUGAAACAGAAGGCGCUUAGUGCG | 8.26 nM | 8.91 nM | – | – |
| GGUACUCAAAGAGUACUGUUUUGAACAUGAGGAUCACCCAUGUAGGAUAUGCGAGUUUUGAAUUUGCAGAAGGACAUUUUUAGC | 17.2 nM | 18.9 nM | – | – |
| CUCGGACAUGAGGAUCACCCAUGUGAGGAUAUGGCGCGAUCGUCGAAAGACGAUAGCGCCAGAAGGCACAAAUG | 65.4 nM | 195 nM | – | – |
| UGUCGGAGCAGAGGAUAUUACAUGAGGAUCACCCAUGUAUGAACCAAUAGCUGGAAACGGCAAUGUAAGAAGGCUGCUCCGACA | 13.1 nM | 171 nM | – | – |
| GUAGCAUAAUCAGGAUAUUCAGCGAAUAGAUAGACAUGAGGAUCACCCAUGUGGCGAAAGCCUCGGGAGAAGGGAUAAUGCUAC | – | – | 168 nM | 54 nM |
| AAGAAACAUGAGGAUCACCCAUGUGAGGAUAUGAGCAAGAAAAGAAAAGAAAGAAGAAUCAGAAGGCACAAAGG | 39.6 nM | 75.7 nM | – | – |
| UCUGAGGUCACAGGAUAUCAUACGUCGGCACGUUGAGAAGGGUGACCGAGCUACAUGAGGAUCACCCAUGUGCUGUCGUAACAA | – | – | 85.4 nM | 164 nM |
| AGCAGACGAGGAUAUAGAUUUGUUAACAUGAGGAUCACCCAUGUGAUCGAUUUUUCAUAUUUAGAAGGUGUCUGCU | 83.3 nM | 392 nM | – | – |
| UGGUACUAGGGAGGAUAUGGGAAGAUACAUGAGGAUCACCCAUGUUUAAGAAUGCCGAGAGGCAACUAGAAGGCCCUAUUACCU | – | – | 365 nM | 20.1 nM |
| CGUCCUUAGUGAGGAUAUCAGAAACUACGGAAAUGAGAAGGCACAUGAGGAUCACCCAUGUAAAUAACGGCCGGUCUUGGCAGC | 7.27 nM | 15.2 nM | – | – |
| UUUUAACAUGAGGAUCACCCAUGUGAGGAUAUCGAAAUUUAUAUUAAUAUUUAUUAAUCGAGAAGGCACAUUUU | 93.7 nM | 122 nM | – | – |
| AUGGUACAUGAGGAUCACCCAUGUCAGGAUAUCGGCUGUGACGUGAAAAGAGUGUUAGCGAGAAGGGACUGCAA | 37.3 nM | 43.1 nM | – | – |
| UGCGUUAAGCCCUUAAGUCGUCAACAUGAGGAUCACCCAUGUAGAAGGCAGCGGACGCAGCCGGCUGAGGAUAUACAUGUAGGU | 7.9 nM | 10.5 nM | – | – |
| CCUCUACAUGAGGAUCACCCAUGUGAGGAUAUCUCGGAGCAACCACUUAAGGCGCUCCAGAGAAGGCACGUGUA | 20.6 nM | 28.9 nM | – | – |
| ACAUGCAUAGCGAUAUGAUCGAGAGAUCAUGUCGCUAAAUUUAGAAGGACAUGAGGAUCACCCAUGUAGGAUAUGGGAGCAUGG | – | – | 42.8 nM | 10.3 nM |
| ACAUGAGGAUCACCCAUGUAUUACAUGGUUAUGUUUAUUAACAGAAGGCGAAAUUACCACUGUUUCGAGGAUAUGUAUUCUAUA | 65.5 nM | 63 nM | – | – |
| CACCGUUAACUAGGAUAUAGUACAUGAGGAUCACCCAUGUAAUAAAUGAGAAUUUCGGAUGUAUGCUAGAAGGAGUAAAUCGGC | 62.8 nM | 64.4 nM | – | – |
| CCGGAAACGGGUAGCUGUACAUGAGGAUCACCCAUGUGAUCAUAGGAUAUGGAUCCUAAUUGGAUCCAGAAGGAUGUCAGCUAC | – | – | 163 nM | 580 nM |
| AAUUGUCGUGAGGAUAUGUACGUUUUAGUAACGACAGAAGGCAUGACAUGAGGAUCACCCAUGUUGUAAUCUGG | 82 nM | 429 nM | – | – |
| AUAUCAAGCAAGGAUAUGCAAAUGGUUAUUUAUGCAGAAGGUGCGACAUGAGGAUCACCCAUGUUUCUGGGUUU | 87.7 nM | 134 nM | – | – |

| Sequence | apparent Kd [1] | apparent Kd [2] | apparent Kd [3] | apparent Kd [4] |
| --- | --- | --- | --- | --- |
| CCGUGGCAAGGAUAUACAUAGGAGAGGAAGGCAAGAGGAGGACAUGAGGAUCACCCAUGUAGAAGGUGCAGAUC | 73.8 nM | 67.8 nM | – | – |
| AUAAUGAGAGGAUAUACAUGAGGAUCACCCAUGUUAUUAUCACGGCGUGCUCCAUUACGUAGAAGGCUCAUUUA | 117 nM | 35.2 nM | – | – |
| ACCUCGUCAGGAUAUCCUAUUAAUUGUUUCAUAUUUACUAUGGAGAAGGGACAUGAGGAUCACCCAUGUUGGUC | 53.3 nM | 57.8 nM | – | – |
| UGUCGGAGCAGAGGAUAUUACAUGAGGAUCACCCAUGUAUGAACCAAUAGCUGGAAACAGCAAUUUAAGAAGGCUGCUCCGACA | 5.28 nM | 4.96 nM | – | – |
| UGGUACUAGGGAGGAUAUGGGAAGAUACAUGAGGAUCACCCAUGUUUAAGAAUGCCGAGAGGCAACUAGAAGGCCCUAGCACCU | – | – | 426 nM | 19 nM |
| AAGGAUAGAGGAUAUACGUAGAUACAGAUUCAUGUAGAACUACAUGAGGAUCACCCAUGUAGAAGGCUAUCCUA | 28.8 nM | 299 nM | – | – |
| AGUAGAUCAGGAUAUACGUGAAAGGUCAAAGUGUCCAAUCUACAUGAGGAUCACCCAUGUAGAAGGGAUCUACA | 15.2 nM | 14.6 nM | – | – |
| AGAUGGUAUAUAGGAUAUCAUGUGCAAACAUGAGGAUCACCCAUGUAGAAACGUCAGUUUAAUAAUGAGAAGGAUAUACCAUCU | – | – | 31.9 nM | 11.5 nM |
| CGGGCUGCUGUGAGGAUAUGCCUGUGGGUGCGUGGGUAGAAGGCACAUGAGGAUCACCCAUGUCCUGCGGCUCG | 736 nM | 537 nM | – | – |
| UGUGCGUUGAUCUUCGAUCGGUGUACAUGAGGAUCACCCAUGUAGGAUAUUCUAAGACGCAGAUAGGAGAAGGACAUUGGUUUU | 22.9 nM | 64.1 nM | – | – |
| GGUACCAACACAGGAUAUGCUAUCCUUUGGGUAGCAGAAGGGUGAAAACAUGAGGAUCACCCAUGUGGUACCGGGCGUGAGCCC | – | – | 519 nM | 45.4 nM |
| CGAUUGGGAGGAUAUGCGUGGAUAGUUUUAUAUAGUAUGUUACAUGAGGAUCACCCAUGUAGAAGGUUCGGUUG | 56.9 nM | 58.3 nM | – | – |
| UAAAGCGUAGAUAAUUAUGUUACAUGAGGAUCACCCAUGUCAUAGGAUAUGCAGUGGAAUACACUGCAGAAGGAUGAAUCGCAG | 24.9 nM | 33.3 nM | – | – |
| CGCAACAUGAGGAUCACCCAUGUUCGCGGGCAAUUUUAGUGCAGAAGGGACAACGAAACGUAGGGUCAGGAUAUGCAUGUGCGC | – | – | 5.26 nM | 5.17 nM |
| CCGCAAAUGCAGGAUAUCGUAUCGGAUACGAUACGAGAAGGGCAAACAUGAGGAUCACCCAUGUGUCCUAGCGG | 15 nM | 26.6 nM | – | – |
| GAUCUGACAGGAUAUACAUGAGGAUCACCCAUGUGCGAGCUAGCGAAAGCUAGCUCAGGUAGAAGGGUCAGAUC | 12 nM | 16.4 nM | – | – |
| AAUUAUAGGUAGAAGGUACUGACUUAUGUGUUGUAAGGAUAUACCAAAUUAUUAGAUCUCAAGUUACAUGAGGAUCACCCAUGU | – | – | 9.18 nM | 7.97 nM |
| AUUAUUAAUGCAGGAUAUGAUUAACAUGAGGAUCACCCAUGUGGUGUUGUGAGUAAGGAGAGUGAUCAGAAGGGCAUUUUUUUU | – | – | 493 nM | 695 nM |
| UCAACCAGCGCCAGUUGAACAUGAGGAUCACCCAUGUACUCCAGAAGGCCGCCCAAGAACGGAGUGGAGGAUAUGGAGGUUCUC | – | – | 28.5 nM | 18.4 nM |
| GCGUGUCGUGUAGGAUAUGACACAGGAAACUGGUCAGAAGGACAUGAGGAUCACCCAUGUAAAAUGUUCAAGAAUAACGCAUGC | 27.8 nM | 39.2 nM | – | – |
| GAGUCUCUAUUAGAACCGAUACGAACAUGAGGAUCACCCAUGUAGGAUAUGCUAAAAGUUGUGUUGCAGAAGGACAUUUAUCGC | 11.1 nM | 10.9 nM | – | – |
| ACUUAUAGAGGAUAUACAGAAUAUUACAUGAGGAUCACCCAUGUUCUUCAAUGUAUAUUUGUAGAAGGCUAAGGAA | 50.6 nM | 249 nM | – | – |
| AUGAGAAAAGCAGGAUAUCUAUUGUCUCAGAAACAUGAGGAUCACCCAUGUAGAGAAGGGCUAAGACCGACUCUUCGGAGUUGA | 9.66 nM | 9.77 nM | – | – |
| GGUACUCAAAGAGUACCAAUAUGAACAUGAGGAUCACCCAUGUAGGAUAUGCUACUCAAAGAGUAGCAGAAGGAUAUGUGUCUA | 19.6 nM | 21.2 nM | – | – |
